# Measurements as given in ChEMBL document CHEMBL3351971 (Bioorg Med Chem, 2014).
# The source made the active and inactive calls. The calls are words filed in the database; no cut-off is given here.
# Experiments:
# [1] = test system: Leishmania infantum; experiment: Antileishmanial activity against axenically cultured Leishmania infantum chagasi MHOM/BR/00/1669 promastigotes assessed as inhibition of parasite growth after 24 hrs; conditions: chagasi MHOM/BR/00/1669, 24 h
# [2] = test system: Leishmania infantum; experiment: Antileishmanial activity against intracellular Leishmania infantum chagasi MHOM/BR/00/1669 amastigotes infected in mouse RAW264.7 cells assessed as inhibition of parasite growth after 48 hrs; type: functional, organism-based; conditions: chagasi MHOM/BR/00/1669, RAW264.7, 48 h
# How it was run: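 RAW 264.7 macrophages (4×10^5/well, RPMI-1640 + 10% FBS) adhered for 24 h, then infected with promastigotes at 1:10 for 2 h. Non-adherent parasites rinsed off and cells held 72 h. Compounds added from ethanol stocks in six two-fold dilutions for 48 h at 37 °C, 5% CO2. Amastigotes detected by cell ELISA (saponin permeabilization, rabbit anti-Leishmania serum 1:500, peroxidase anti-rabbit, OPD, 492 nm).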
# [3] = test system: Leishmania infantum; experiment: Antileishmanial activity against intracellular Leishmania infantum chagasi MHOM/BR/00/1669 amastigotes infected in BALB/c mouse assessed as inhibition of parasite growth in liver at 100 mg/kg, ip once daily treated after 30 days post infection for 30 days; type: functional, organism-based; design: dose 100 mg/kg
# How it was run: (§1)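 Male BALB/c mice, 21 days old, infected IP with 1×10^7 Ficoll-purified metacyclic promastigotes; infection confirmed by liver and spleen imprints at 35 days. Compounds given IP at 100 mg/kg once daily for 30 days, 0.5 mL injected, n = 5 per group. Controls were Glucantime (80 mg/Kg intramuscular) and water. Liver and spleen collected afterwards; amastigotes detected qualitatively by anti-Leishmania immunohistochemistry with DAB.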
# [4] = test system: Leishmania infantum; experiment: Antileishmanial activity against intracellular Leishmania infantum chagasi MHOM/BR/00/1669 amastigotes infected in BALB/c mouse assessed as inhibition of parasite growth in spleen at 100 mg/kg, ip once daily treated after 30 days post infection for 30 days; type: functional, organism-based; design: dose 100 mg/kg
# How it was run: as §1
# [5] = Cytotoxicity against mouse RAW264.7 cells assessed as cell survival at 100 ug/ml after 48 hrs by MTT assay; type: cell-based; conditions: read-out: Survival
# How it was run: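 RAW 264.7 cells were seeded at 4×10^4/well. Compounds were dissolved at 0.2% in ethanol and diluted in M199 medium, highest concentration 100 µg/mL. Cells were exposed for 48 h at 37 °C in humidified 5% CO2, with […] vehicle controls. Viability was read by MTT.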
Compound,EC50 [1] [µg/mL],EC50 [2] [µg/mL],Activity [3],Activity [4],"viability at 48 h, 100 ug/ml [5] [%]"
CC(=O)Oc1cc(C)ccc1C(C)C,9.07,10.9,Active,inactive,> 100
Cc1ccc(C(C)C)c(OC(=O)c2ccccc2)c1,8.67,15.1,Active,Active,63.6
C[C@@H]1[C@H](O)[C@@H](C)/C=C/C=C/C=C/C=C/C=C/C=C/C=C/[C@H](O[C@@H]2O[C@H](C)[C@@H](O)[C@H](N)[C@@H]2O)C[C@@H]2O[C@](O)(C[C@@H](O)C[C@@H](O)[C@H](O)CC[C@@H](O)C[C@@H](O)CC(=O)O[C@H]1C)C[C@H](O)[C@H]2C(=O)O [AMPHOTERICIN B],,20.4,,,98.5
C=CCc1ccc(O)c(OC)c1 [EUGENOL],56.1,20.8,,,29
C=CCc1ccc(OC(C)=O)c(OC)c1 [EUGENYL ACETATE],23.2,18.5,Active,Active,> 100
C=CCc1ccc(OC(=O)c2ccccc2)c(OC)c1 [EUGENYL BENZOAT],10.6,14.9,Active,Active,97.7
N=C(N)c1ccc(OCCCCCOc2ccc(C(=N)N)cc2)cc1 [PENTAMIDINE],5.3,,,,85.6
Cc1ccc(C(C)C)c(O)c1 [THYMOL],,23.9,,,36.5
MEGLUMINE ANTIMONATE,,,,inactive,
